Source: PubChem (several laboratories)
RORa activator – activators of orphan receptor RORA, primary screen, cell-based, luminescence. activation, % at 10 µM. CHO-K1 Gal4-RORA LBD luciferase reporter; percent increase over mock-subtracted basal signal. 65,000 tested, 1.5% active. AID 560, 2006. Nuclear receptor ROR-alpha (Homo sapiens), P35398;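 active = activation above the mean of all tested compounds plus 3 SD, cut at about 49% in these data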;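 note: 0% = DMSO-treated RORA cells and 100% = added signal equal to DMSO minus mock-transfected cells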
MMP-13 inhibitor – human MMP13 inhibitors, primary screen, biochemical, FRET peptide cleavage; Collagenase 3 (Homo sapiens), P45452; 65,000 tested, 0.07% active; MMP-13 fTHP FRET cleavage, Mca fluorescence; inhibition, % at 4 µM; AID 570, 2006;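 active = inhibition above the mean of compound-free control plate wells plus 3 SD, cut at about 14% in these data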;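 note: 0% = DMSO wells and 100% = wells with reference MMP-13 inhibitor after basal subtraction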
WNV protease inh – inhibitors of WNV NS2B-NS3 protease, primary screen, biochemical, fluorogenic substrate | Genome polyprotein (West Nile virus), P06935 | fluorogenic substrate Ex360/Em465; active compounds read low | z-score (no concentration beside the values) | 65,000 tested, 0.18% active; in the data active = z-score below about -3
Target sequence (P06935 1371-1501 limits assumed): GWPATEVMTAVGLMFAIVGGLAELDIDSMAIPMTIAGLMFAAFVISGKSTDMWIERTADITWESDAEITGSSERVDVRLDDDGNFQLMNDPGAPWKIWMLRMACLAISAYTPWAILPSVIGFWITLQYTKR
Target sequence (P06935 1502-1679 limits assumed): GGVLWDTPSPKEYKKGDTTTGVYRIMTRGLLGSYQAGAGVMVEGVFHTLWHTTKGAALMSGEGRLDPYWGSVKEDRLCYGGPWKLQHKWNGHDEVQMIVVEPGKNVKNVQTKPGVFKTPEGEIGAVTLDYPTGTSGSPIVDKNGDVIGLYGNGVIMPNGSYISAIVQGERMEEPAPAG
MT1-MMP txn act – MT1-MMP promoter reporter activation – cell-based, luciferase luminescence, primary screen | AID 750, 2007 | 86,000 tested, 0.16% active | HT1080 MT1-MMP promoter luciferase reporter, overnight; active compounds read high | activation factor at 10 µM;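 active = activation factor of at least 2 for MT1-MMP transcription at 10 µM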
SF-1 act – activators of human SF-1, primary screen, cell-based, CHO-K1, Gal4-SF-1 LBD, luciferase luminescence. Steroidogenic factor 1 (Homo sapiens), Q13285. CHO-K1 Gal4-SF-1 LBD luciferase reporter; % increase over DMSO SF-1-specific signal. AID 522, 2006. 65,000 tested, 1.9% active. activation, % at 10 µM;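 active = activation above the mean activation of all tested compounds plus 3 SD, cut at about 50% in these data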
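Test system: transient Gal4-SF-1 LBD reporter, CHO-K1; Amount: 4,000 CHO-K1 cells per well; Doses: 10 µM only; Timing: compound exposure 20 h at 37 °C; Signal: luciferase light emission; Read-out basis: percent activation relative to DMSO median and mock-transfected background; Control set: DMSO negative control and −SF1 background wells; Replicates: one test per compound.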
Starred values were filed as active, the others as inactive; nt = no result shown. Most compounds without a hit are left out; they make up all but 2.3% or so of the library.

SMILES | RORa activator | MMP-13 inhibitor | WNV protease inh | MT1-MMP txn act | SF-1 act
CCOC(=O)c1ccc(NC(=O)C2CCCO2)cc1 (stereo unspecified) | 11.6 | 2.9 | -0.68 | 1.5 | 64.3*
COCCOC(=O)C1=C(C)N=C2SCCC(=O)N2C1c1cccc(Br)c1 (stereo unspecified) | 1.2 | 1.8 | 1.89 | 1.2 | 2.6
Cc1sc(NC(=O)c2ccc(Cl)s2)c(C(N)=O)c1C | 65.5* | -4.6 | -1.7 | 2.2* | 100.9*
CC(=NC1CCCCC1)C1=C(O)c2ccccc2C1=O | 88.1* | 3.6 | -0.3 | 1 | 23.7
Cc1nc2c(c(=O)n1CC1CCCO1)c1nc3ccccc3nc1n2Cc1ccc2c(c1)OCO2 (stereo unspecified) | -15.5 | 5.3 | -1.15 | 1.2 | 16.8
Fc1cc(F)c2nc(N3CCCCC3)sc2c1 | 32.1 | 2.6 | -0.08 | 1.7 | 65.2*
COc1ccc2nc3c(cc2c1)Cc1ccccc1-3 | nt | nt | nt | 1 | nt
N#Cc1cn(-c2ccccc2)nc1-c1ccc2c(c1)OCCO2 | 61.7* | -21.8 | -0.34 | 1.5 | 55.4*
Clc1cc(Cl)c2nc(N3CCCCC3)sc2c1 | 24.3 | 2.9 | -1.45 | 2.1* | 60.6*
Cc1occc1C(=O)Nc1cccc2ccccc12 | 27.8 | 0.0 | -0.42 | 0.8 | 74.0*
COc1ccc2nc3sc(C(=O)NCc4cccs4)c(N)c3cc2c1 | -18.4 | -13.1 | 0.41 | 1.1 | 74.4*
O=c1oc2c(CN3CCCCC3)c(O)ccc2cc1-c1nc2ccccc2[nH]1 | 15.5 | -85.6 | 1.54 | 1.4 | 26.9
O=C(CCS(=O)(=O)c1cccs1)N1CCCC1 | 12.3 | 0.4 | -0.03 | 1.4 | 27.5
COc1ccc(C2=Nn3c(nnc3-c3ccc(OC)cc3)SC2)cc1 | -11.1 | -8.1 | -9.62* | 0.5 | -18.1
CCOC(=O)Cc1csc(NC(=O)COc2ccc(N(C)S(=O)(=O)c3cccs3)cc2)n1 | -0.7 | 2.3 | 2.02 | 1.1 | 8.5
Nc1ccc(CN2CCN(c3ccc4ccccc4n3)CC2)cc1 | 19.3 | -8.0 | -1.24 | 1.4 | 8.5
N#Cc1c(N)nc(SCc2ccccn2)c(C#N)c1-c1cccs1 | -12.9 | -3.8 | 0.0096 | 1.2 | -10.6
CC(=O)CC1(O)C(=O)N(Cc2ccccc2)c2ccccc21 (stereo unspecified) | nt | nt | nt | 1.2 | nt
CCCn1nnc(NC(=O)c2cccc(OCC)c2)n1 | 51.5* | 3.8 | 0.29 | 1.3 | 66.2*
CCSc1nnc2c(n1)[nH]c1c(C)cccc12 | 63.9* | 5.6 | -0.29 | 1.6 | 40.5
O=C(Nc1ccc(Br)c(Cl)c1)c1ccco1 | 76.0* | 3.3 | -0.15 | 1.5 | 91.6*
O=C(c1cc2nc(-c3ccco3)cc(C(F)(F)F)n2n1)N1CCN(Cc2ccccc2)CC1 | nt | nt | nt | 1.2 | nt
CCCNC(=O)c1noc2c1CCc1ccccc1-2 | 25.4 | 5.3 | 0.39 | 1.2 | 34.2
O=C(COC(=O)c1cc(S(=O)(=O)N2CCOCC2)ccc1O)NCCc1ccccc1 | nt | nt | nt | 1.1 | nt
Cc1nc(NC(=O)C2CC3CCCC(C2)C3=O)sc1C (stereo unspecified) | 62.1* | 1.9 | 1.03 | 1.6 | 53.7*
SMILES | RORa activator | MMP-13 inhibitor | WNV protease inh | MT1-MMP txn act | SF-1 act
O=C(C1CCCN(S(=O)(=O)c2cccc3cccnc23)C1)N1CCN(c2ccc(F)cc2)CC1 (stereo unspecified) | 2.5 | 2.7 | -1 | 1.1 | -12.1
COC(=O)c1ccc(C(NC(=O)OCc2ccccc2)/C(=C/[C@@H](C)C(=O)Nc2ccccc2)C(F)(F)F)cc1 (stereo partly specified) | nt | nt | nt | 1.1 | nt
O=Cc1cn(-c2ccccc2)nc1-c1ccc2c(c1)OCCO2 | nt | nt | nt | 2* | nt
N#CCCn1cc(/C=N/O)c(-c2ccc(-c3ccccc3)cc2)n1 | 34.5 | 0.9 | -1.1 | 1 | 56.7*
COc1ccc(C(=O)Nc2nc3ccccc3[nH]2)cc1OC | 18.4 | 4.5 | -0.81 | 1.3 | 50.2*
COCCn1c(COc2ccc(C)cc2)nc2ccccc21 | 40.0 | 2.3 | 0.43 | 1.2 | 49.9*
COc1ccc(C2=NOC(CN3C(=O)c4ccccc4S3(=O)=O)C2)cc1 (stereo unspecified) | 35.2 | 4.3 | 0.27 | 1.2 | 67.3*
Cc1ccc(Cl)cc1NC(=O)Cn1cc2c(n1)CCCC2 | -22.5 | 3.9 | -0.73 | 1 | -14.5
O=C(c1ccc(-c2nnc(-c3ccccc3)o2)cc1)N1CCCCCC1 | 60.3* | -0.3 | -0.02 | 1.2 | 1.0
Cn1c(C(C#N)C(=O)c2ccco2)nc2ccccc21 (stereo unspecified) | 67.2* | -6.6 | -0.36 | 1.9 | 59.4*
Cc1ccc(C(=O)Nc2ccc(Cl)cn2)cc1 | 26.6 | 3.0 | 0.82 | 0.6 | -4.1
O=C(NCCN1CCOCC1)c1noc2c1CCc1ccccc1-2 | 76.9* | 3.5 | -0.11 | 1.7 | 40.7
O=C1CN(C(=O)CCCc2c[nH]c3ccccc23)c2ccccc2N1 | 1.8 | -1.8 | -0.05 | 1.8 | 4.0
Cc1c(C(=O)Nc2ccc(Cl)cn2)oc2ccccc12 | -20.1 | 3.3 | -0.24 | 2.1* | 1.9
CN(c1ccccc1)c1nc2ccsc2c(=O)s1 | 32.1 | -1.3 | -0.52 | 1.4 | 50.2*
COc1ccc(C(=O)Nc2cc(C)on2)cc1 | 76.7* | -0.4 | 0.86 | 0.7 | -1.3
Clc1cc(Cl)c2nc(N3CCCC3)sc2c1 | 40.8 | 0.8 | -0.85 | 1.5 | 60.1*
Nc1nonc1-c1noc(N2CCCCC2)n1 | 25.9 | 1.9 | 0.85 | 1.4 | 53.5*
Cc1ccc(NC(=O)COC(=O)c2ccn(C)n2)cc1 | -1.2 | -0.6 | 0.45 | 1 | 9.8
COc1ccc(C(=O)n2c(-c3ccco3)nc3ccccc32)cc1 | 65.0* | 2.7 | -0.56 | 0.7 | -6.9
Fc1cccc(CSc2nc3ccncc3[nH]2)c1 | 25.1 | -5.1 | 0.99 | 1.3 | 50.9*
Cc1ccc(CCNC(=O)Cn2cccc2)cc1 | -18.8 | -3.2 | 0.95 | 1.1 | -10.0
CCOc1cccc(C(=O)Nc2cccc(-c3nnc(-c4ccccc4)o3)c2)c1 | 40.8 | 4.7 | 1.67 | 1.1 | 37.5
Cc1c(C(=O)Nc2cccc3cccnc23)oc2ccccc12 | -1.9 | -5.2 | 0.05 | 1.6 | 17.9
CC1CC(C)CN(C(=O)c2ccccc2Nc2ccc(SC(F)F)cc2)C1 (stereo unspecified) | nt | nt | nt | 1.7 | nt
CCCOc1ccc(N2CC(C(=O)NC(C)C)CC2=O)cc1 (stereo unspecified) | -21.8 | 3.5 | 1.69 | 1 | 5.2
Cc1nn(-c2ccccc2)c2c1C(c1ccncc1)C(C#N)=C(N)O2 (stereo unspecified) | -3.5 | 9.8 | -0.3 | 1 | 5.4
CC(=O)c1sc(Nc2nc3ccc(F)cc3s2)nc1C | 31.7 | -28.5 | -1.56 | 1.5 | 52.9*
